# ChEMBL document CHEMBL5724801, “EUbOPEN Chemogenomics Library - Multiplex” (2024)
# Several values for one entry are separate records, joined by “and”; a condition that tells them apart may be missing. Identical values can stand only once.
# Test system: Fibroblast
# Experiment: Multiplex assay against human fibroblast
# Type: toxicity, cell-based
# How it was run: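 Live cells carried four stains from seeding: Hoechst33342, BioTracker Green Microtubule Cytoskeleton Dye, MitoTracker Red and Annexin V Alexa Fluor 680. They were imaged on a CQ1 microscope at 37°C and 5% CO2 after compound addition. Using CellPathfinder machine-learning gating, cells were split into Hoechst high-intensity objects or normal cells, normal cells into healthy, pyknosed or fragmented nuclei, and pyknosed cells into mitotic or apoptotic; tubulin, mitochondrial-mass and membrane-permeability phenotypes are per cents of healthy-nucleus cells.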
# [1] = 12 h, 1 µM, compound concentration 1 uM
# [2] = 12 h, 10 µM, compound concentration 10 uM
# [3] = 24 h, 1 µM, compound concentration 1 uM
# [4] = 24 h, 10 µM, compound concentration 10 uM
# [5] = 48 h, 1 µM, compound concentration 1 uM
# [6] = 48 h, 10 µM, compound concentration 10 uM
structure (smiles),measurement,setting,value
COc1ccc(Cl)cc1[C@]1(F)C(=O)Nc2cc(C(F)(F)F)ccc21 [FLINDOKALNER],Population Apoptotic (%),[1],10.87% and 19.35%
same,Population Fragmented Nuclei (%),[1],9.6% and 5.91%
same,Population Healthy Nuclei (%),[1],64.41% and 80%
same,Population Hoechst High Intensity Objects (%),[1],0%
same,Population Membrane Permeable-Phenotype (%),[1],2.63% and 1.7%
same,Population Mitochondria Different-Phenotype (%),[1],7.02% and 9.09%
same,Population Mitotic Cells (%),[1],89.13% and 80.65%
same,Population Normal (%),[1],100%
same,Population Pyknosed Nuclei (%),[1],25.99% and 14.09%
same,Population Tubulin-Different-Phenotype (%),[1],10.53% and 15.34%
same,Total Cell Count,[1],177 and 220
same,Population Apoptotic (%),[2],10.2% and 11.76%
same,Population Fragmented Nuclei (%),[2],14.63% and 8.91%
same,Population Healthy Nuclei (%),[2],55.49% and 74.26%
same,Population Hoechst High Intensity Objects (%),[2],0%
same,Population Membrane Permeable-Phenotype (%),[2],5.49% and 4.67%
same,Population Mitochondria Different-Phenotype (%),[2],15.38% and 11.33%
same,Population Mitotic Cells (%),[2],89.8% and 88.24%
same,Population Normal (%),[2],100%
same,Population Pyknosed Nuclei (%),[2],29.88% and 16.83%
same,Population Tubulin-Different-Phenotype (%),[2],15.38% and 34.67%
same,Total Cell Count,[2],164 and 202
same,Population Apoptotic (%),[3],14.63% and 27.27%
same,Population Fragmented Nuclei (%),[3],10.29% and 4.91%
same,Population Healthy Nuclei (%),[3],69.61% and 85.27%
same,Population Hoechst High Intensity Objects (%),[3],0%
same,Population Membrane Permeable-Phenotype (%),[3],3.52% and 2.09%
same,Population Mitochondria Different-Phenotype (%),[3],5.63% and 5.76%
same,Population Mitotic Cells (%),[3],85.37% and 72.73%
same,Population Normal (%),[3],100%
same,Population Pyknosed Nuclei (%),[3],20.1% and 9.82%
same,Population Tubulin-Different-Phenotype (%),[3],19.72% and 10.99%
same,Total Cell Count,[3],204 and 224
same,Population Apoptotic (%),[4],4.65% and 14.29%
same,Population Fragmented Nuclei (%),[4],9.94% and 5.1%
same,Population Healthy Nuclei (%),[4],64.91% and 84.18%
same,Population Hoechst High Intensity Objects (%),[4],0%
same,Population Membrane Permeable-Phenotype (%),[4],3.6% and 3.03%
same,Population Mitochondria Different-Phenotype (%),[4],12.61% and 10.3%
same,Population Mitotic Cells (%),[4],95.35% and 85.71%
same,Population Normal (%),[4],100%
same,Population Pyknosed Nuclei (%),[4],25.15% and 10.71%
same,Population Tubulin-Different-Phenotype (%),[4],27.93% and 29.09%
same,Total Cell Count,[4],171 and 196
same,Population Apoptotic (%),[5],33.33% and 18.18%
same,Population Fragmented Nuclei (%),[5],9.22% and 7.42%
same,Population Healthy Nuclei (%),[5],83.87% and 87.77%
same,Population Hoechst High Intensity Objects (%),[5],0%
same,Population Membrane Permeable-Phenotype (%),[5],2.2% and 1%
same,Population Mitotic Cells (%),[5],66.67% and 81.82%
same,Population Normal (%),[5],100%
same,Population Pyknosed Nuclei (%),[5],6.91% and 4.8%
same,Population Tubulin-Different-Phenotype (%),[5],12.09% and 14.43%
same,Total Cell Count,[5],217 and 229
same,Population Apoptotic (%),[6],22.22% and 18.18%
same,Population Healthy Nuclei (%),[6],74.18% and 91.26%
same,Population Hoechst High Intensity Objects (%),[6],0%
same,Population Membrane Permeable-Phenotype (%),[6],2.96% and 5.32%
same,Population Mitochondria Different-Phenotype (%),[6],14.81% and 5.32%
same,Population Mitotic Cells (%),[6],77.78% and 81.82%
same,Population Normal (%),[6],100%
same,Population Pyknosed Nuclei (%),[6],9.89% and 5.34%
same,Population Tubulin-Different-Phenotype (%),[6],14.81% and 30.32%
same,Total Cell Count,[6],182 and 206
O=C(Nc1cc(C(F)(F)F)cc(C(F)(F)F)c1)c1cc(Cl)ccc1O [IMD-0354],Population Apoptotic (%),[1],6.12% and 12.9%
same,Population Fragmented Nuclei (%),[1],11.69% and 4.09%
same,Population Healthy Nuclei (%),[1],56.49% and 77.78%
same,Population Hoechst High Intensity Objects (%),[1],0%
same,Population Membrane Permeable-Phenotype (%),[1],4.6% and 8.27%
same,Population Mitochondria Different-Phenotype (%),[1],6.9% and 2.26%
same,Population Mitotic Cells (%),[1],93.88% and 87.1%
same,Population Normal (%),[1],100%
same,Population Pyknosed Nuclei (%),[1],31.82% and 18.13%
same,Population Tubulin-Different-Phenotype (%),[1],8.05% and 22.56%
same,Total Cell Count,[1],154 and 171
same,Population Apoptotic (%),[2],0% and 6.33%
same,Population Fragmented Nuclei (%),[2],23.45% and 22.08%
same,Population Healthy Nuclei (%),[2],49.56% and 45%
same,Population Hoechst High Intensity Objects (%),[2],0%
same,Population Membrane Permeable-Phenotype (%),[2],3.57% and 2.78%
same,Population Mitochondria Different-Phenotype (%),[2],0% and 6.48%
same,Population Mitotic Cells (%),[2],100% and 93.67%
same,Population Normal (%),[2],100%
same,Population Pyknosed Nuclei (%),[2],26.99% and 32.92%
same,Total Cell Count,[2],226 and 240
same,Population Apoptotic (%),[3],9.09% and 16.33%
same,Population Fragmented Nuclei (%),[3],10.5% and 2.76%
same,Population Healthy Nuclei (%),[3],59.12% and 70.17%
same,Population Hoechst High Intensity Objects (%),[3],0%
same,Population Membrane Permeable-Phenotype (%),[3],8.41% and 8.66%
same,Population Mitochondria Different-Phenotype (%),[3],2.8% and 0.79%
same,Population Mitotic Cells (%),[3],90.91% and 83.67%
same,Population Normal (%),[3],100%
same,Population Pyknosed Nuclei (%),[3],30.39% and 27.07%
same,Population Tubulin-Different-Phenotype (%),[3],14.02% and 25.2%
same,Total Cell Count,[3],181
same,Population Apoptotic (%),[4],7.58% and 18.81%
same,Population Fragmented Nuclei (%),[4],25.35% and 26.19%
same,Population Healthy Nuclei (%),[4],44.24% and 33.73%
same,Population Hoechst High Intensity Objects (%),[4],0%
same,Population Mitochondria Different-Phenotype (%),[4],0% and 1.18%
same,Population Mitotic Cells (%),[4],92.42% and 81.19%
same,Population Normal (%),[4],100%
same,Population Pyknosed Nuclei (%),[4],30.41% and 40.08%
same,Total Cell Count,[4],217 and 252
same,Population Apoptotic (%),[5],7.14% and 17.65%
same,Population Fragmented Nuclei (%),[5],19.1% and 8.99%
same,Population Healthy Nuclei (%),[5],49.44% and 71.91%
same,Population Hoechst High Intensity Objects (%),[5],0%
same,Population Membrane Permeable-Phenotype (%),[5],5.68% and 16.41%
same,Population Mitochondria Different-Phenotype (%),[5],9.09% and 0%
same,Population Mitotic Cells (%),[5],92.86% and 82.35%
same,Population Normal (%),[5],100%
same,Population Pyknosed Nuclei (%),[5],31.46% and 19.1%
same,Population Tubulin-Different-Phenotype (%),[5],18.18% and 32.03%
same,Total Cell Count,[5],178
same,Population Apoptotic (%),[6],32.47% and 70.37%
same,Population Fragmented Nuclei (%),[6],33.5%
same,Population Healthy Nuclei (%),[6],28% and 39.5%
same,Population Hoechst High Intensity Objects (%),[6],0%
same,Population Membrane Permeable-Phenotype (%),[6],17.86% and 22.78%
same,Population Mitochondria Different-Phenotype (%),[6],1.79% and 2.53%
same,Population Mitotic Cells (%),[6],67.53% and 29.63%
same,Population Normal (%),[6],100%
same,Population Pyknosed Nuclei (%),[6],38.5% and 27%
same,Population Tubulin-Different-Phenotype (%),[6],26.79% and 75.95%
same,Total Cell Count,[6],200
